Data published in ChEMBL document CHEMBL1671716, “Antimicrobial susceptibility patterns for recent clinical isolates of anaerobic bacteria in South Korea” (2010).

system: Clostridium perfringens; test: Antimicrobial activity against Clostridium perfringens assessed as percent resistant isolates after 48 hrs by agar dilution method; type: functional

Compound | Activity [%]
C[C@@H](O)[C@H]1C(=O)N2C(C(=O)O)=C(S[C@@H]3CN[C@H](C(=O)N(C)C)C3)[C@H](C)[C@H]12 [MEROPENEM] | 0
CCC[C@@H]1C[C@@H](C(=O)N[C@@H]([C@H]2O[C@H](SC)[C@H](O)[C@@H](O)[C@H]2O)[C@H](C)Cl)N(C)C1 [CLINDAMYCIN] | 7
O=C(N[C@H](CO)[C@H](O)c1ccc([N+](=O)[O-])cc1)C(Cl)Cl [CHLORAMPHENICOL] | 0
C[C@@H](O)[C@H]1C(=O)N2C(C(=O)O)=C(SCCNC=N)C[C@H]12 [IMIPENEM ANHYDROUS] | 0
Cc1ncc([N+](=O)[O-])n1CCO [METRONIDAZOLE] | 0
CCN1CCN(C(=O)N[C@@H](C(=O)N[C@@H]2C(=O)N3[C@@H]2SC(C)(C)[C@@H]3C(=O)O)c2ccccc2)C(=O)C1=O [PIPERACILLIN] | 0
CO[C@@]1(NC(=O)C2SC(=C(C(N)=O)C(=O)O)S2)C(=O)N2C(C(=O)O)=C(CSc3nnnn3C)CS[C@@H]21 (some centres undefined) [CEFOTETAN] | 0
CO[C@@]1(NC(=O)Cc2cccs2)C(=O)N2C(C(=O)O)=C(COC(N)=O)CS[C@@H]21 [CEFOXITIN] | 0

system: Clostridium perfringens; test: Antimicrobial activity against Clostridium perfringens assessed as percent resistant isolates after 48 hrs by agar dilution method in presence of 4 ug/ml beta-lactamase inhibitor Tazobactam; type: functional
Method in brief: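 CLSI agar dilution on recent Korean clinical anaerobe isolates. Inoculum 10^5 CFU per spot by replicator. Plates incubated in an anaerobic chamber at 37°C for 48 h. For piperacillin plus tazobactam, tazobactam was held constant at 4 μg/ml. Resistance and susceptibility rates derived from MICs.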

Compound | Activity [%]
CCN1CCN(C(=O)N[C@@H](C(=O)N[C@@H]2C(=O)N3[C@@H]2SC(C)(C)[C@@H]3C(=O)O)c2ccccc2)C(=O)C1=O [PIPERACILLIN] | 0
